{"source": "ChEMBL document CHEMBL3351585", "about": "“Design, synthesis and biological evaluation of novel peptides with anti-cancer and drug resistance-reversing activities” (Eur J Med Chem, 2015)", "key": {"MCF7 [1]": {"system": "MCF7", "experiment": "Antimigratory activity in human MCF7 cells assessed as inhibition of cell migration at 0.5 uM incubated for 48 hrs by wound healing assay", "assay_type": "functional, cell-based", "summary_of_the_method": "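MCF-7 cells were seeded at 2 × 10^5/well and grown 24 h to 90% confluence. A cell-free gap was scratched, and cells migrated in serum-free medium with peptide for 48 h. Wound closure was photographed at 0 h and 48 h.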"}, "[2]": {"experiment": "Cytotoxicity against human GES-1 cells after 48 hrs by MTT assay", "assay_type": "cell-based", "settings": "GES1, 48 h", "summary_of_the_method": "(§1)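 Cells grown in RPMI1640 with 10% heat-inactivated FBS and 1% penicillin-streptomycin at 37 °C, 5% CO2. Log-phase cells were seeded at 5 × 10^3/well 24 h before treatment, exposed to a range of peptide concentrations for 48 h, then given MTT for 4 h. Formazan was dissolved in DMSO and A490 read. Survival was computed relative to untreated wells, and IC50 taken from the survival curve.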"}, "[3]": {"experiment": "Increase in adriamycin uptake in human K562/ADR cells at 0.5 uM after 2.5 hrs by fluorescence spectrophotometry", "assay_type": "ADME, cell-based", "summary_of_the_method": "(§2)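 2 × 10^5 MCF-7/ADM or K562/ADM cells were co-incubated 2.5 h with ADM plus peptide, or with verapamil as comparator. After washing in cold PBS, cells were lysed in 0.75 M HCl/0.2% Triton X-100 in isopropanol. Lysate ADM fluorescence was measured by spectrofluorometry at ex 460/em 610 nm.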"}, "[4]": {"experiment": "Toxicity in rabbit erythrocytes assessed as induction of hemolysis at 160 uM incubated for 1 hr by microplate reader assay", "assay_type": "cell-based, Oryctolagus cuniculus", "settings": "erythrocyte", "summary_of_the_method": "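Rabbit red blood cells in PBS were mixed 1:1 by volume with peptide solution and incubated 1 h at 37 °C, then spun at 1000 g for 5 min. Hemoglobin in the supernatant was read at 540 nm. PBS defined 0% hemolysis and 0.1% Triton X-100 defined 100%.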"}, "MCF7 [5]": {"system": "MCF7", "experiment": "Antimigratory activity in human MCF7 cells assessed as inhibition of cell migration at 0.5 uM incubated for 48 hrs by transwell migration assay", "assay_type": "functional, cell-based", "summary_of_the_method": "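Transwell chambers with a porous membrane separating upper and lower compartments. 4 × 10^4 MCF-7 cells were placed in the upper chamber in peptide-containing medium and incubated 48 h. Cells that reached the lower membrane surface were counted.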"}, "[6]": {"experiment": "Increase in adriamycin uptake in human K562/ADR cells at 0.5 uM after 2.5 hrs by fluorescence microscopy", "assay_type": "ADME, cell-based", "summary_of_the_method": "(§3)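 2 × 10^5 MCF-7/ADM or K562/ADM cells were co-incubated 2.5 h with ADM plus peptide, or with verapamil as comparator. Cells were washed with cold PBS and ADM fluorescence was imaged by fluorescence microscopy.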"}, "MCF7 [7]": {"system": "MCF7", "experiment": "Induction of cytochrome c release in cytoplasm of human MCF7 cells at 5 uM incubated for 2 hrs by ELISA method (reference value: 44.1 +/- 2.7 ng)", "assay_type": "functional"}, "[8]": {"experiment": "Retention time of the compound by UPLC method", "assay_type": "physicochemical"}, "[9]": {"experiment": "Increase in adriamycin uptake in human MCF7/ADR cells at 0.5 uM after 2.5 hrs by fluorescence spectrophotometry", "assay_type": "ADME, cell-based", "settings": "nci/adr-res", "summary_of_the_method": "as §2"}, "[10]": {"experiment": "Increase in adriamycin uptake in human MCF7/ADR cells at 0.5 uM after 2.5 hrs by fluorescence microscopy", "assay_type": "ADME, cell-based", "settings": "nci/adr-res", "summary_of_the_method": "as §3"}, "MCF7 [11]": {"system": "MCF7", "experiment": "Induction of cell membrane morphology changes in human MCF7 cells at 5 uM incubated for 30 mins by scanning electron microscopy", "assay_type": "functional, cell-based", "summary_of_the_method": "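MCF-7 cells were grown 24 h on coverslips at 1 × 10^5/well and exposed to peptide for 30 min. Cells were gently PBS-washed, fixed in 2.5% glutaraldehyde, and examined by scanning electron microscopy.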"}, "[12]": {"experiment": "Anticancer activity against human K562/ADR cells after 48 hrs by MTT assay", "assay_type": "functional, cell-based", "summary_of_the_method": "as §1"}, "MCF7 [13]": {"system": "MCF7", "experiment": "Anticancer activity against human MCF7 cells after 48 hrs by MTT assay", "assay_type": "functional, cell-based", "settings": "MCF7, 48 h", "summary_of_the_method": "as §1"}, "K562/Adr [14]": {"system": "K562/Adr", "experiment": "Potentiation of adriamycin-induced cytotoxicity against human K562/ADR cells at 0.5 uM after 48 hrs by MTT assay", "assay_type": "functional, cell-based", "summary_of_the_method": "(§4)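 ADM-resistant MCF-7/ADM or K562/ADM cells, grown in RPMI1640 with 10% FBS at 37 °C and 5% CO2, were seeded at 1 × 10^4 per well and held 24 h. Fixed peptide was added, followed by graded ADM concentrations, for 48 h. MTT was then given for 4 h at 37 °C, formazan dissolved in DMSO and absorbance read at 570 nm. Verapamil served as positive control.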"}, "[15]": {"experiment": "Anticancer activity against human MCF7/ADR cells after 48 hrs by MTT assay", "assay_type": "functional, cell-based", "settings": "NCI/ADR-RES", "summary_of_the_method": "as §1"}, "MCF7 [16]": {"system": "MCF7", "experiment": "Induction of cytochrome c release in extracellular region of human MCF7 cells at 5 uM incubated for 2 hrs by ELISA method (reference value: 15.7 +/- 0.77 ng)", "assay_type": "functional"}, "MCF7 [17]": {"system": "MCF7", "experiment": "Induction of mitochondrial membrane potential depolarization in human MCF7 cells at 5 uM incubated for 2 hrs by JC1 staining", "assay_type": "functional, cell-based", "summary_of_the_method": "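MCF-7 cells plated at 1 × 10^5 per well, grown 24 h, then exposed to peptide for 2 h. Mitochondrial membrane potential was assessed with a JC-1 mitochondrial membrane potential kit. Green (monomer) and red (J-aggregate) fluorescence were imaged, with merged orange taken as normal potential.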"}, "K562": {"system": "K562", "experiment": "Anticancer activity against human K562 cells after 48 hrs by MTT assay", "assay_type": "functional, cell-based", "settings": "K562, 48 h", "summary_of_the_method": "as §1"}, "NCI/ADR-RES [18]": {"system": "NCI/ADR-RES", "experiment": "Potentiation of adriamycin-induced cytotoxicity against human MCF7/ADR cells at 0.5 uM after 48 hrs by MTT assay", "assay_type": "functional, cell-based", "summary_of_the_method": "as §4"}, "MCF7 [19]": {"system": "MCF7", "experiment": "Induction of cell membrane alteration in human MCF7 cells at 5 uM incubated for 30 mins by acridine orange/ethidium bromide double staining method", "assay_type": "functional, cell-based", "summary_of_the_method": "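MCF-7 cells were plated at 1 × 10^5/well and grown 24 h, then given peptide for 30 min. Cells were washed twice with PBS and stained 10 min in the dark with cold PBS containing acridine orange and ethidium bromide. Excess dye was washed off, then cells were imaged by fluorescence microscopy. Red EB staining marks membrane-compromised cells.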"}, "MCF7 [20]": {"system": "MCF7", "experiment": "Induction of cytochrome c release in human MCF7 cells at 5 uM incubated for 2 hrs by ELISA method (reference value: 364.2 +/- 20.5 ng)", "assay_type": "functional"}, "MCF7 [21]": {"system": "MCF7", "experiment": "Induction of cytochrome c release in mitochondria of human MCF7 cells at 5 uM incubated for 2 hrs by ELISA method (reference value: 347.8 +/- 14.5 ng)", "assay_type": "functional"}, "[22]": {"experiment": "Drug uptake in cytosol of human MCF7 cells at 5 uM incubated for 5 mins or 30 mins by fluorescein isothiocyanate labeling based fluorescence microscopy", "assay_type": "ADME, cell-based", "summary_of_the_method": "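MCF-7 cells were plated at 1 × 10^5/well and grown 24 h, then exposed to FITC-labeled peptides for 5 min or 30 min. Cells were washed three times with cold PBS, and intracellular fluorescence was imaged by fluorescence microscopy.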"}, "[23]": {"experiment": "Increase in adriamycin uptake in human MCF7/ADR cells at 10 uM after 2.5 hrs by fluorescence microscopy", "assay_type": "ADME, cell-based", "settings": "nci/adr-res", "summary_of_the_method": "as §3"}, "K562/Adr [24]": {"system": "K562/Adr", "experiment": "Potentiation of adriamycin-induced cytotoxicity against human K562/ADR cells at 10 uM after 48 hrs by MTT assay", "assay_type": "functional, cell-based", "summary_of_the_method": "as §4"}, "[25]": {"experiment": "Increase in adriamycin uptake in human MCF7/ADR cells at 10 uM after 2.5 hrs by fluorescence spectrophotometry", "assay_type": "ADME, cell-based", "settings": "nci/adr-res", "summary_of_the_method": "as §2"}, "[26]": {"experiment": "Increase in adriamycin uptake in human K562/ADR cells at 10 uM after 2.5 hrs by fluorescence microscopy", "assay_type": "ADME, cell-based", "summary_of_the_method": "as §3"}, "[27]": {"experiment": "Increase in adriamycin uptake in human K562/ADR cells at 10 uM after 2.5 hrs by fluorescence spectrophotometry", "assay_type": "ADME, cell-based", "summary_of_the_method": "as §2"}, "NCI/ADR-RES [28]": {"system": "NCI/ADR-RES", "experiment": "Potentiation of adriamycin-induced cytotoxicity against human MCF7/ADR cells at 10 uM after 48 hrs by MTT assay", "assay_type": "functional, cell-based", "summary_of_the_method": "as §4"}}, "note": "The source made the active and inactive calls. The rule behind the calls is not given here.", "data": [{"compound": "H-VKRFKKFFRKLKKLV-NH2", "values": [{"measurement": "inhibition", "setting": "MCF7 [1]", "value": "Active"}, {"measurement": "IC50", "setting": "[2]", "value": 77.6, "unit": "µM"}, {"measurement": "Activity", "setting": "[3]", "value": "Active"}, {"measurement": "Activity", "setting": "[4]", "value": "Non-toxic"}, {"measurement": "inhibition", "setting": "MCF7 [5]", "value": "Active"}, {"measurement": "Activity", "setting": "[6]", "value": "Active"}, {"measurement": "Activity", "setting": "MCF7 [7]", "value": 59.9, "unit": "ng"}, {"measurement": "Retention_time", "setting": "[8]", "value": 3.84, "unit": "min"}, {"measurement": "Activity", "setting": "[9]", "value": "Active"}, {"measurement": "Activity", "setting": "[10]", "value": "Active"}, {"measurement": "Activity", "setting": "MCF7 [11]", "value": "Active"}, {"measurement": "IC50", "setting": "[12]", "value": 3.3, "unit": "µM"}, {"measurement": "IC50", "setting": "MCF7 [13]", "value": 3.6, "unit": "µM"}, {"measurement": "Activity", "setting": "K562/Adr [14]", "value": "Active"}, {"measurement": "IC50", "setting": "[15]", "value": 4.4, "unit": "µM"}, {"measurement": "Activity", "setting": "MCF7 [16]", "value": 14.9, "unit": "ng"}, {"measurement": "Activity", "setting": "MCF7 [17]", "value": "Active"}, {"measurement": "IC50", "setting": "K562", "value": 1.1, "unit": "µM"}, {"measurement": "Activity", "setting": "NCI/ADR-RES [18]", "value": "Active"}, {"measurement": "Activity", "setting": "MCF7 [19]", "value": "Active"}, {"measurement": "Activity", "setting": "MCF7 [20]", "value": 354.8, "unit": "ng"}, {"measurement": "Activity", "setting": "MCF7 [21]", "value": 303.8, "unit": "ng"}, {"measurement": "Drug uptake", "setting": "[22]", "value": "Active"}]}, {"compound": "COc1ccc(CCN(C)CCCC(C#N)(c2ccc(OC)c(OC)c2)C(C)C)cc1OC", "note": "(centres undefined) [VERAPAMIL]", "values": [{"measurement": "Activity", "setting": "[23]", "value": "Active"}, {"measurement": "Activity", "setting": "K562/Adr [24]", "value": "Active"}, {"measurement": "Activity", "setting": "[25]", "value": "Active"}, {"measurement": "Activity", "setting": "[26]", "value": "Active"}, {"measurement": "Activity", "setting": "[27]", "value": "Active"}, {"measurement": "Activity", "setting": "NCI/ADR-RES [28]", "value": "Active"}]}]}
